The nature of assay [1]: Displacement of [3H]AMPA from AMPA receptor in rat cortical membrane. Format: cell membranes. An outline of the steps: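 Rat brain membranes prepared per Ransom and Stec; native AMPA receptor affinity measured with 5 nM [3H]AMPA. Means of at least three to four independent experiments; values as pIC50 or pKi ± SEM.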
The nature of assay [2]: Displacement of [3H]KA from KA receptor in rat cortical membrane. The format is cell membranes. An outline of the steps: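 Native kainate receptor binding on rat brain membranes (Ransom and Stec preparation) using 5 nM [3H]KA. Means of at least three to four independent experiments, reported as pIC50 or pKi ± SEM.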
Another assay addresses Glutamate NMDA receptor. The assay can be described thus: Displacement of [3H]CGP39653 from NMDA receptor in rat cortical membrane. The format is cell membranes. In a few lines:
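NMDA receptor affinity on rat brain membranes prepared per Ransom and Stec, radioligand 2 nM [3H]CGP39653. Means of at least three to four independent experiments; pIC50 or pKi ± SEM.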
(In a radioligand displacement assay an active substance lowers the binding of a labelled ligand.)

Assay [3] addresses T1, Metabotropic glutamate receptor 1 (Rattus norvegicus, UniProt P23385). Briefly: Antagonist activity at rat mGluR1a receptor expressed in CHO cells assessed as effect on intracellular calcium level. The format is functional, cell-based. In a few lines: (§1)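 Means of at least three independent experiments, expressed as pEC50 or pKi ± SEM.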
For orientation: A change in cytosolic calcium serves as a functional read-out for many receptors and channels.

Assay [4] has as its target T2, Metabotropic glutamate receptor 2 (Rattus norvegicus, UniProt P31421). The assay can be described thus: (§2) Agonist activity at rat mGluR2 receptor expressed in CHO cells assessed as effect on intracellular cAMP level. The format is functional, cell-based. An outline of the steps: as §1
Background: Changes in cAMP serve as a functional read-out for many G protein-coupled receptors.

Assay [5] concerns the target Metabotropic glutamate receptor 4 (Rattus norvegicus, UniProt P31423). The assay can be described thus: Agonist activity at rat mGluR4 receptor expressed in CHO cells assessed as effect on intracellular cAMP level. The format is functional, cell-based. An outline of the steps:
as §1

In assay [6] the target is T1, Metabotropic glutamate receptor 1. The assay can be described thus: Agonist activity at rat mGluR1a receptor expressed in CHO cells assessed as effect on intracellular calcium level. Format: functional, cell-based. An outline of the steps: as §1
In assay [7] the target is T2, Metabotropic glutamate receptor 2. Briefly: Antagonist activity at rat mGluR2 receptor expressed in CHO cells assessed as effect on intracellular cAMP level. Format: functional, cell-based. In a few lines: as §1
Assay [8] deals with Metabotropic glutamate receptor 2 (Rattus norvegicus) (UniProt P31421). Described as §2. Format: functional, cell-based. In a few lines:
as §1

T1 sequence (P23385 whole entry): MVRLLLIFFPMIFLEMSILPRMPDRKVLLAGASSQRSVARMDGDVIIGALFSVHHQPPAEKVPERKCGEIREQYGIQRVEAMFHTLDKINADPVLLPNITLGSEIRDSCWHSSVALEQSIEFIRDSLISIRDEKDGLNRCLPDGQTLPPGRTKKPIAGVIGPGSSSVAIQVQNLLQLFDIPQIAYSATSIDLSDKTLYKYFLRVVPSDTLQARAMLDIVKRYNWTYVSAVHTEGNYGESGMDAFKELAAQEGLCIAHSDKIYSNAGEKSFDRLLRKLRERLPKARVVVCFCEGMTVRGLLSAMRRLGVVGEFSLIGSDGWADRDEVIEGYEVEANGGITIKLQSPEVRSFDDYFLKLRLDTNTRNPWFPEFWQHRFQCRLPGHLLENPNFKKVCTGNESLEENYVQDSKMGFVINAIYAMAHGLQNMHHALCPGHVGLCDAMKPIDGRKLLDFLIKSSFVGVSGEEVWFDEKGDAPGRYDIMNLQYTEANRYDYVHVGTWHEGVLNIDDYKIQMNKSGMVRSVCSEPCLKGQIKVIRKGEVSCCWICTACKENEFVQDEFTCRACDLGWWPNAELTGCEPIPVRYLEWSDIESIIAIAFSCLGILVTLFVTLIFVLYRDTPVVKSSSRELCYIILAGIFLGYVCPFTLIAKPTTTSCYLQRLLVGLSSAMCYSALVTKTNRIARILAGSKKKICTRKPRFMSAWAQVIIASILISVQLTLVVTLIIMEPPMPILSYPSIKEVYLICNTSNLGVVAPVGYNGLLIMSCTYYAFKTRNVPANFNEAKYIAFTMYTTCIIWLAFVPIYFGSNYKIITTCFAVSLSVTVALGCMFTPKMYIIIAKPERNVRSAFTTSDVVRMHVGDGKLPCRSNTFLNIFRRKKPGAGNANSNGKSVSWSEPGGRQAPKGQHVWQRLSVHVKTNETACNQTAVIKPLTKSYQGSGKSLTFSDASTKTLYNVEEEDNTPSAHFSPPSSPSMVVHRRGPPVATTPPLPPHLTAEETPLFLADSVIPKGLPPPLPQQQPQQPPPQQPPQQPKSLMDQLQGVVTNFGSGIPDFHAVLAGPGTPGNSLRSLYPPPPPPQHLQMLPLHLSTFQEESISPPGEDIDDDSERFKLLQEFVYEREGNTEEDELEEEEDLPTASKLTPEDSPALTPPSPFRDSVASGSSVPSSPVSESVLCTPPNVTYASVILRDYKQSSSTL
Sequence of Metabotropic glutamate receptor 4 (P31423 whole entry): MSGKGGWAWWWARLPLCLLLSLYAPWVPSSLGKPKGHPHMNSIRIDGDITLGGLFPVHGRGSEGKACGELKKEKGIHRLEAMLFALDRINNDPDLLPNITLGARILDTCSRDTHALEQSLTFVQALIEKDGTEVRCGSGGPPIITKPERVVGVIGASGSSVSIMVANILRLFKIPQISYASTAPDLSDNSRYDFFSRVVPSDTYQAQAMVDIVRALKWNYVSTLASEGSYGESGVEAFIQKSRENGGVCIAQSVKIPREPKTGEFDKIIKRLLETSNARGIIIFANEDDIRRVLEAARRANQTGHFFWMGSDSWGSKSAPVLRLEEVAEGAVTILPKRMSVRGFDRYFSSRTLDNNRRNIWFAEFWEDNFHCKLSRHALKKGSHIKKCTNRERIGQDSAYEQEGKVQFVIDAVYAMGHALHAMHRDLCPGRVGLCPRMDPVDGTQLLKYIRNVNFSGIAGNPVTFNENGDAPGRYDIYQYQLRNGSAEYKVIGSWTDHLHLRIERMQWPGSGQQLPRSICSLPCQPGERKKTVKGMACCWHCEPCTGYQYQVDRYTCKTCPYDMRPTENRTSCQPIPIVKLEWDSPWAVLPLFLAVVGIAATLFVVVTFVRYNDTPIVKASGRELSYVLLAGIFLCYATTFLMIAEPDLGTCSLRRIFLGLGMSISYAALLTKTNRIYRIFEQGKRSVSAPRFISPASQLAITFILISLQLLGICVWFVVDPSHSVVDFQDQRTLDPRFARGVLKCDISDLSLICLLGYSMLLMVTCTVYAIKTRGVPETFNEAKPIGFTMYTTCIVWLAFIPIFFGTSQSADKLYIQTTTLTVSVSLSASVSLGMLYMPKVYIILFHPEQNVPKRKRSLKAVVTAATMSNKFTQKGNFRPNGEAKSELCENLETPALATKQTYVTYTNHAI
T2 sequence (P31421 whole entry): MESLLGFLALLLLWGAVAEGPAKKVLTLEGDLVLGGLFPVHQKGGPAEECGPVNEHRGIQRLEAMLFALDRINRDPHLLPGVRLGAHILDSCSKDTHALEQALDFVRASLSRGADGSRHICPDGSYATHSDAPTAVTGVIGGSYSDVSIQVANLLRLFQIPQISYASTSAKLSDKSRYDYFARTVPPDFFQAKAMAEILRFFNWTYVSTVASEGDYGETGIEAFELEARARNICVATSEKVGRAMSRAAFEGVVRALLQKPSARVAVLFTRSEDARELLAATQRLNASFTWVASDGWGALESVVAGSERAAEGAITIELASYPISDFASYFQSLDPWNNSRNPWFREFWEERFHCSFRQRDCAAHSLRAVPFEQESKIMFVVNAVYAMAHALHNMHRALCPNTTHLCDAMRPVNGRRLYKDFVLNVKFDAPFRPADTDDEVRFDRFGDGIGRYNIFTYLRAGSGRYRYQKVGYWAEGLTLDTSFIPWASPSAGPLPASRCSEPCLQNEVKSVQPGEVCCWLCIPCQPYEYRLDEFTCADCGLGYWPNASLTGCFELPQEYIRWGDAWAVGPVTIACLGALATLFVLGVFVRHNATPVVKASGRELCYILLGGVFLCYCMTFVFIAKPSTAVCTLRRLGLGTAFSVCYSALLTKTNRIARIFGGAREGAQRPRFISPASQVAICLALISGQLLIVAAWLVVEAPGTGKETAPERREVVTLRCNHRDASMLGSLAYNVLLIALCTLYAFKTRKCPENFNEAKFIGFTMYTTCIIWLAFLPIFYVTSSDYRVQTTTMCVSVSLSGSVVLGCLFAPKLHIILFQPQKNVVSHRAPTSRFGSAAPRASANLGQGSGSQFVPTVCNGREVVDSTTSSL
Sequence of Metabotropic glutamate receptor 2 (Rattus norvegicus) (P31421 19-872 limits assumed): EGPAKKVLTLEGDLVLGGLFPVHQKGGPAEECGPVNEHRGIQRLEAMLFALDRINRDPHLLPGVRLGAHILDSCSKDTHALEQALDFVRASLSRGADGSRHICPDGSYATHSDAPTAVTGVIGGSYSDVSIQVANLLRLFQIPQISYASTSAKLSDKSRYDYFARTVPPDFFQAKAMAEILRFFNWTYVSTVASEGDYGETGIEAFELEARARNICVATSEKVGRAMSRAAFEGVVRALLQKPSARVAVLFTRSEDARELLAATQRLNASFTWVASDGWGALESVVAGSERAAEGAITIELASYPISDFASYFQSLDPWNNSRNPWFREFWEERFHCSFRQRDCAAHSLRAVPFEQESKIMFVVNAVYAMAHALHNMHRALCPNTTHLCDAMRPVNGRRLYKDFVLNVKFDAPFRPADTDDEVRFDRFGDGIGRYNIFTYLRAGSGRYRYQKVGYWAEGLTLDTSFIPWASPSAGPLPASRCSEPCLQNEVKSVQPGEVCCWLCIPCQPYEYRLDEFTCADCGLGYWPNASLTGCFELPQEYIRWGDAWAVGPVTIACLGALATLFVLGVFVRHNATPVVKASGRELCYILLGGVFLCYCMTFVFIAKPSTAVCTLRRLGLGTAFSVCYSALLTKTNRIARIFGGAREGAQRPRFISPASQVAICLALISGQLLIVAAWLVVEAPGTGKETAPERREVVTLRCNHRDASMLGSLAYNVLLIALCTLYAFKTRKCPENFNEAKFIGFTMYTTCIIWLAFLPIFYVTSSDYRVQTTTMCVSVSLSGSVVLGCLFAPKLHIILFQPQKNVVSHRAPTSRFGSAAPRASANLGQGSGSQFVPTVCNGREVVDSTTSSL

As to `NC(C(=O)O)c1cnn(O)c1CCc1ccccc1` (racemic), the IC50 in assay [1] and in assay [2] was more than 100 µM each time. Also, the Ki (in general, the dissociation constant of the complex between target and ligand, obtained from inhibition or displacement) was more than 100 µM on Glutamate NMDA receptor, 230 µM in [3] (read-out: Ki) and 195 µM in assay [3] (read-out: Log Ki (converted)). Moreover, the EC50 in [4] (read-out: EC50) and in assay [5] was more than 1000 µM in each case.

As to `NC(C(=O)O)c1cnn(O)c1CC1CC1` (racemic), the half-inhibitory concentration (IC50) in assay [1] and in assay [2] was more than 100 µM throughout. At Glutamate NMDA receptor, this molecule returned an inhibition constant (Ki) of 35 µM. For the same molecule, the “Log Ki” value on Glutamate NMDA receptor was -4.47. Further, the EC50 in assay [6], in assay [4] (read-out: EC50) and in [5] was more than 1000 µM in each case.

For the molecule `NC(C(=O)O)c1cnn(O)c1Cc1ccccc1` (racemic), the half-maximal inhibitory concentration (IC50) in assay [1] and in assay [2] was more than 100 µM each time. The inhibitory constant (Ki) is 67 µM on Glutamate NMDA receptor and 120 µM in assay [7]. Further, the concentration for a half-maximal effect (EC50) in assay [6] and in assay [5] was more than 1000 µM throughout.

In the case of `CCCCCc1c(C(N)C(=O)O)cnn1O` (racemic), the half-inhibitory concentration (IC50) in assay [1] and in assay [2] was more than 100 µM throughout. Also, the inhibitory constant (Ki) at Glutamate NMDA receptor is more than 100 µM. For the same molecule, the EC50 in assay [6], in assay [4] (read-out: EC50) and in assay [5] was more than 1000 µM throughout.

Turning to `NC(C(=O)O)c1cnn(O)c1CC1CCCCC1` (racemic), the IC50 in assay [1] and in assay [2] was more than 100 µM throughout. The inhibition constant Ki is more than 100 µM at Glutamate NMDA receptor and 32 µM in assay [7]. For the same molecule, the EC50 in assay [6] and in [5] was more than 1000 µM each time.

In the case of `CCCc1c(C(N)C(=O)O)cnn1O` (racemic), the IC50 in assay [1] and in [2] was more than 100 µM each time. For the same molecule, the inhibition constant Ki at Glutamate NMDA receptor was more than 100 µM. Moreover, the EC50 (commonly the concentration that produces a half-maximal response) in assay [6] is more than 1000 µM; in assay [4] (read-out: EC50), 72 µM; in assay [4] (read-out: Log EC50 (converted)), 67.6 µM; in [5], more than 1000 µM.

As for `NC(C(=O)O)c1cnn(O)c1CCCc1ccccc1` (racemic), the half-maximal inhibitory concentration (IC50) in [1] and in [2] was more than 100 µM throughout. In addition, the Ki came to 54 µM on Glutamate NMDA receptor, 260 µM in [3] (read-out: Ki) and 67 µM in [7]. Further, the EC50 in [5] is more than 1000 µM.

In the case of `CCc1c(C(N)C(=O)O)cnn1O` (racemic), the concentration for half-maximal inhibition (IC50) in [1] and in assay [2] was more than 100 µM in each case. In addition, the affinity on Glutamate NMDA receptor, expressed as Ki, was 32 µM. In addition, the EC50 was more than 1000 µM in [6], 57 µM in assay [4] (read-out: EC50) and more than 1000 µM in assay [5].

Consider `NC(C(=O)O)c1cnn(O)c1-c1ccccc1` (racemic), for which the IC50 in assay [1] and in assay [2] was more than 100 µM in each case. Further, the inhibitory constant (Ki) at Glutamate NMDA receptor was more than 100 µM; in assay [7], 180 µM. The concentration for a half-maximal effect (EC50) in [6] and in [5] was more than 1000 µM throughout.

For the molecule `NC(C(=O)O)c1cnn(O)c1Br` (racemic), the IC50 in assay [1] and in assay [2] was more than 100 µM each time. On Glutamate NMDA receptor, this molecule registered a Ki of 25 µM. Further, the EC50 was more than 1000 µM in assay [6], 170 µM in assay [4] (read-out: EC50), 151 µM in [4] (read-out: Log EC50 (converted)) and more than 1000 µM in assay [5]. The Activity in assay [8] was determined as 43%.

As to `CCCCc1c(C(N)C(=O)O)cnn1O` (racemic), the IC50 in [1] and in assay [2] was more than 100 µM each time. The molecule also displayed an inhibitory constant (Ki) at Glutamate NMDA receptor of more than 100 µM. Further, the half-maximal effective concentration (EC50) in assay [6], in assay [4] (read-out: EC50) and in assay [5] was more than 1000 µM each time.

For `NC(C(=O)O)c1cnn(O)c1C(c1ccccc1)c1ccccc1` (racemic), the concentration for half-maximal inhibition (IC50) – broadly, the point on the concentration scale where inhibition reaches its midpoint – in assay [1] is more than 100 µM; in assay [2] it was 47 µM. Besides, the “Log IC50” value in assay [2] is given as -4.33. At Glutamate NMDA receptor, this molecule returned a Ki of more than 100 µM. The half-maximal effective concentration (EC50) in assay [6], in assay [4] (read-out: EC50) and in assay [5] was more than 1000 µM throughout.
